Assay results published in ChEMBL document CHEMBL1124493, “Synthesis and tumor uptake of 5-82Br- and 5-131I-labeled 5-halo-1-(2-fluoro-2-deoxy-beta-D-ribofuranosyl)uracils” (J Med Chem, 1989).

Tests used:
Mus musculus [1] = test: Biodistribution of intravenously injected [131I]-labeled compound in kidney of BDF1 female mice bearing subcutaneous Lewis lung carcinoma after 0.25 hours; format: ADME, organism-based; settings: in vivo, iv
Method in brief: (§1)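 Female BDF1 mice bearing subcutaneous Lewis lung carcinoma received a single intravenous dose of 0.5-1.8 μg of the 131I-labeled nucleoside (55-110 kBq). They were sacrificed at set times, and tissues were weighed wet and γ-counted. Activity is expressed as percent of injected dose per gram of wet tissue, given as mean ± standard deviation for six animals.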

Mus musculus [2] = test: Biodistribution of intravenously injected [131I]-labeled compound in heart of BDF1 female mice bearing subcutaneous Lewis lung carcinoma after 4 hours; format: ADME, organism-based; settings: in vivo, iv; method in brief: as §1
Mus musculus [3] = test: Biodistribution of intravenously injected [131I]-labeled compound in liver of BDF1 female mice bearing subcutaneous Lewis lung carcinoma after 4 hours; format: ADME, organism-based; settings: in vivo, iv; method in brief: as §1
Mus musculus [4] = test: Biodistribution of intravenously injected [82Br]-labeled compound in blood of BDF1 female mice bearing subcutaneous Lewis lung carcinoma after 4 hours; format: ADME, organism-based; settings: in vivo, iv, in the assay text read “[131I]-labeled” for “[82Br]-labeled”
Mus musculus [5] = test: Biodistribution of intravenously injected [131I]-labeled compound in muscle of BDF1 female mice bearing subcutaneous Lewis lung carcinoma after 24 hours; format: ADME, organism-based, Muscle tissue; settings: in vivo, iv
Method in brief: (§2)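 Female BDF1 mice with subcutaneous Lewis lung carcinoma given i.v. 0.5-1.8 μg of 131I-labeled nucleoside (55-110 kBq). Killed at set times. Tissues weighed wet and γ-counted. Radioactivity expressed as percent injected dose per gram wet tissue, mean ± SD of six animals.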

Mus musculus [6] = test: Biodistribution of intravenously injected [131I]-labeled compound in tumor of BDF1 female mice bearing subcutaneous Lewis lung carcinoma after 24 hours; format: ADME, organism-based; settings: in vivo, iv; method in brief: as §2
Mus musculus [7] = test: Biodistribution of intravenously injected [131I]-labeled compound in skin of BDF1 female mice bearing subcutaneous Lewis lung carcinoma after 1 hours; format: ADME, organism-based, Zone of skin; settings: in vivo, iv; method in brief: as §2
Mus musculus [8] = test: Biodistribution of intravenously injected [131I]-labeled compound in spleen of BDF1 female mice bearing subcutaneous Lewis lung carcinoma after 8 hours; format: ADME, organism-based; settings: in vivo, iv; method in brief: as §2
Mus musculus [9] = test: Biodistribution of intravenously injected [131I]-labeled compound in bone of BDF1 female mice bearing subcutaneous Lewis lung carcinoma after 2 hours; format: ADME, organism-based, Bone element; settings: in vivo, iv; method in brief: as §1
Mus musculus [10] = test: Biodistribution of intravenously injected [131I]-labeled compound in bone of BDF1 female mice bearing subcutaneous Lewis lung carcinoma after 0.5 hours; format: ADME, organism-based, Bone element; settings: in vivo, iv; method in brief: as §1
Mus musculus [11] = test: Biodistribution of intravenously injected [131I]-labeled compound in lung of BDF1 female mice bearing subcutaneous Lewis lung carcinoma after 4 hours; format: ADME, organism-based; settings: in vivo, iv; method in brief: as §1
Mus musculus [12] = test: Biodistribution of intravenously injected [131I]-labeled compound in tumor of BDF1 female mice bearing subcutaneous Lewis lung carcinoma after 4 hr; format: ADME, organism-based; settings: in vivo, iv; method in brief: as §2
Mus musculus [13] = test: Biodistribution of intravenously injected [131I]-labeled compound in blood of BDF1 female mice bearing subcutaneous Lewis lung carcinoma after 0.50 hours; format: ADME, organism-based; settings: in vivo, iv, 0.5 h; method in brief: as §1
Mus musculus [14] = test: Biodistribution of intravenously injected [82Br]-labeled compound in blood of BDF1 female mice bearing subcutaneous Lewis lung carcinoma after 2 hours; format: ADME, organism-based; settings: in vivo, iv
Method in brief: (§3)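 82Br-labeled nucleoside given intravenously to female BDF1 mice bearing subcutaneous Lewis lung carcinoma, at 47-130 μg carrying 20-60 kBq. Mice sacrificed at each time point. Wet-weighed tissues γ-counted. Values are percent injected dose per gram wet tissue, mean ± SD, n = 6.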

Mus musculus [15] = test: Biodistribution of intravenously injected [82Br]-labeled compound in stomach of BDF1 female mice bearing subcutaneous Lewis lung carcinoma after 2 hours; format: ADME, organism-based; settings: in vivo, iv
Mus musculus [16] = test: Biodistribution of intravenously injected [82Br]-labeled compound in liver of BDF1 female mice bearing subcutaneous Lewis lung carcinoma after 0.25 hours; format: ADME, organism-based; settings: in vivo, iv
Method in brief: (§4)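 Female BDF1 mice with subcutaneous Lewis lung carcinoma given an iv injection of [82Br]-labelled nucleoside, 47-130 μg carrying 20-60 kBq 82Br. Tissues were excised, weighed wet and γ-counted. Values are percent injected dose per gram of wet tissue, mean ± standard deviation of six animals, with organ-to-tumour ratios derived.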

Mus musculus [17] = test: Biodistribution of intravenously injected [82Br]-labeled compound in bone of BDF1 female mice bearing subcutaneous Lewis lung carcinoma after 1 hours; format: ADME, organism-based, Bone element; settings: in vivo, iv; method in brief: as §3
Mus musculus [18] = test: Biodistribution of intravenously injected [82Br]-labeled compound in lung of BDF1 female mice bearing subcutaneous Lewis lung carcinoma after 4 hours; format: ADME, organism-based; settings: in vivo, iv; method in brief: as §4
Mus musculus [19] = test: Biodistribution of intravenously injected [82Br]-labeled compound in blood of BDF1 female mice bearing subcutaneous Lewis lung carcinoma after 8 hours; format: ADME, organism-based; settings: in vivo, iv; method in brief: as §3
Mus musculus [20] = test: Biodistribution of intravenously injected [82Br]-labeled compound in kidney of BDF1 female mice bearing subcutaneous Lewis lung carcinoma after 0.5 hours; format: ADME, organism-based; settings: in vivo, iv; method in brief: as §4
Mus musculus [21] = test: Biodistribution of intravenously injected [82Br]-labeled compound in blood of BDF1 female mice bearing subcutaneous Lewis lung carcinoma after 1 hours; format: ADME, organism-based; settings: in vivo, iv; method in brief: as §3
Mus musculus [22] = test: Biodistribution of intravenously injected [82Br]-labeled compound in blood of BDF1 female mice bearing subcutaneous Lewis lung carcinoma after 0.50 hours; format: ADME, organism-based; settings: in vivo, iv, 0.5 h; method in brief: as §3
Mus musculus [23] = test: Biodistribution of intravenously injected [82Br]-labeled compound in tumor of BDF1 female mice bearing subcutaneous Lewis lung carcinoma after 8 hours; format: ADME, organism-based; settings: in vivo, iv
Mus musculus [24] = test: Biodistribution of intravenously injected [82Br]-labeled compound in lung of BDF1 female mice bearing subcutaneous Lewis lung carcinoma after 0.5 hours; format: ADME, organism-based; settings: in vivo, iv; method in brief: as §4
Mus musculus [25] = test: Biodistribution of intravenously injected [82Br]-labeled compound in liver of BDF1 female mice bearing subcutaneous Lewis lung carcinoma after 24 hours; format: ADME, organism-based; settings: in vivo, iv; method in brief: as §4
Mus musculus [26] = test: Biodistribution of intravenously injected [82Br]-labeled compound in tumor of BDF1 female mice bearing subcutaneous Lewis lung carcinoma after 0.25 hours; format: ADME, organism-based; settings: in vivo, iv
Mus musculus [27] = test: Biodistribution of intravenously injected [82Br]-labeled compound in stomach of BDF1 female mice bearing subcutaneous Lewis lung carcinoma after 4 hours; format: ADME, organism-based; settings: in vivo, iv
Mus musculus [28] = test: Biodistribution of intravenously injected [82Br]-labeled compound in skin of BDF1 female mice bearing subcutaneous Lewis lung carcinoma after 0.25 hours; format: ADME, organism-based, Zone of skin; settings: in vivo, iv; method in brief: as §4
Mus musculus [29] = test: Biodistribution of intravenously injected [82Br]-labeled compound in bone of BDF1 female mice bearing subcutaneous Lewis lung carcinoma after 4 hours; format: ADME, organism-based, Bone element; settings: in vivo, iv; method in brief: as §3
Mus musculus [30] = test: Biodistribution of intravenously injected [82Br]-labeled compound in lung of BDF1 female mice bearing subcutaneous Lewis lung carcinoma after 2 hours; format: ADME, organism-based; settings: in vivo, iv; method in brief: as §4
Mus musculus [31] = test: Biodistribution of intravenously injected [82Br]-labeled compound in skin of BDF1 female mice bearing subcutaneous Lewis lung carcinoma after 8 hours; format: ADME, organism-based, Zone of skin; settings: in vivo, iv; method in brief: as §4
Mus musculus [32] = test: Biodistribution of intravenously injected [82Br]-labeled compound in liver of BDF1 female mice bearing subcutaneous Lewis lung carcinoma after 1 hours; format: ADME, organism-based; settings: in vivo, iv; method in brief: as §4

Compound: O=c1[nH]c(=O)n([C@@H]2O[C@H](CO)[C@@H](O)[C@H]2F)cc1I
- Injected dose/g (Mus musculus [1]): 21.1%
- Injected dose/g (Mus musculus [2]): 3.5%
- Injected dose/g (Mus musculus [3]): 2.6%
- Injected dose/g (Mus musculus [4]): 8.5%
- Injected dose/g (Mus musculus [5]): 0.03%
- Injected dose/g (Mus musculus [6]): 0.08%
- Injected dose/g (Mus musculus [7]): 5%
- Injected dose/g (Mus musculus [8]): 1%
- Injected dose/g (Mus musculus [9]): 1.2%
- Injected dose/g (Mus musculus [10]): 1.8%
- Injected dose/g (Mus musculus [11]): 4.5%
- Injected dose/g (Mus musculus [12]): 3.3%
- Injected dose/g (Mus musculus [13]): 16%

Compound: O=c1[nH]c(=O)n([C@H]2O[C@@H](CO)[C@H](O)[C@H]2F)cc1Br
- Injected dose/g (Mus musculus [14]): 0.79%
- Injected dose/g (Mus musculus [15]): 0.52%
- Injected dose/g (Mus musculus [16]): 1.45%
- Injected dose/g (Mus musculus [17]): 0.26%
- Injected dose/g (Mus musculus [18]): 0.38%
- Injected dose/g (Mus musculus [19]): 0.72%
- Injected dose/g (Mus musculus [20]): 2.68%
- Injected dose/g (Mus musculus [21]): 0.78%
- Injected dose/g (Mus musculus [22]): 1.36%
- Injected dose/g (Mus musculus [23]): 0.46%
- Injected dose/g (Mus musculus [24]): 0.91%
- Injected dose/g (Mus musculus [25]): 0.18%
- Injected dose/g (Mus musculus [26]): 1.39%
- Injected dose/g (Mus musculus [27]): 0.4%
- Injected dose/g (Mus musculus [28]): 1.39%
- Injected dose/g (Mus musculus [29]): 0.17%
- Injected dose/g (Mus musculus [30]): 0.54%
- Injected dose/g (Mus musculus [31]): 0.34%
- Injected dose/g (Mus musculus [32]): 0.34%
